The structures appear in SMILES notation. Active and inactive are the calls of the source. The calls are words filed in the database; no cut-off is given here.

Assay [1] deals with PC-3. Description: Cell cycle arrest in human PC-3 cells assessed as down regulation of c-Myc gene expression at 0.24 uM measured after 3 hrs by qPCR analysis. It counts as functional, cell-based. Put shortly:
(§1)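 Seeded 1×10^5 cells per well in 6-well plates; PC3 treated 3 h. Total RNA extracted, qPCR; each target normalized to reference gene (β-actin) by efficiency-corrected ΔΔCt (Pfaffl) against a control calibrator sample, efficiencies from amplification profiles. Mean ± SEM of four independent experiments.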

The test system of assay [2] is PC-3. Briefly: Induction of morphological changes in human PC-3 cells assessed as reduction in cell density at 0.24 uM measured after 24 hrs in presence of antioxidant N-acetyl-L-cysteine by phase contrast microscopy. It counts as functional, cell-based. Put shortly:
(§2)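 PC3 cells were seeded at 1×10^5 per well in 6-well plates and treated after 24 h, with or without 1 mM N-acetyl-L-cysteine. The same observation field was imaged by phase contrast microscopy at 1, 2, 3, 4 and 24 h. DMSO vehicle served as control.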

For assay [3], the system named is PC-3. Description: Cell cycle arrest in human PC-3 cells assessed as reduction in cell accumulation at G0/G1 phase in presence of antioxidant N-acetyl-L-cysteine at 0.24 uM measured after 3 hrs by propidium iodide staining based flow cytometry. The class given is functional. Put shortly: (§3)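 PC3 cells seeded 1×10^5 per well in 6-well plates, exposed 3 h, with or without 1 mM N-acetyl-L-cysteine pretreatment; vehicle 0.1% DMSO. Harvested with trypsin-EDTA, fixed in 75% ethanol in PBS at 4 °C for 30 min, stained 1 h with RNase (1.5 mg mL^-1) and propidium iodide (90 μg mL^-1); DNA content by flow cytometry. Phase fractions compared with control by ANOVA/Tukey.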

Assay [4] relates to PC-3. Description: Induction of apoptosis in human PC-3 cells assessed as early apoptotic cells at 0.24 uM measured after 6 hrs by Alexa Fluor 488-annexin V/propidium iodide staining based flow cytometry (reference value: 6%). It counts as functional.
Assay [5] relates to PC-3. Description: Cell cycle arrest in human PC-3 cells assessed as down regulation of cyclin D1 expression at 0.24 uM measured after 3 hrs by Western blot analysis. It counts as functional, cell-based. Put shortly: (§4)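 Western blot: PC3 seeded 1×10^7 per 100 mm dish, treated 3 h or 6 h, lysed in RIPA with protease/phosphatase inhibitors; 50 μg protein on 12% SDS-PAGE, PVDF transfer, 5% milk block, anti-cyclin D1 (1:1000) overnight at 4 °C, HRP anti-rabbit secondary, β-actin loading control, ECL detection and band densitometry; two independent experiments.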

In assay [6] the test system is PC-3. Briefly: Cell cycle arrest in human PC-3 cells assessed as reduction in cell accumulation at G0/G1 phase at 0.24 uM measured after 3 hrs by propidium iodide staining based flow cytometry. The class given is functional. In outline:
as §3

The subject of assay [7] is PC-3. Description: Induction of apoptosis in human PC-3 cells assessed as effect on BAX gene expression at 0.24 uM measured after 3 hrs by qPCR analysis. The class given is functional, cell-based. In outline: as §1
The subject of assay [8] is PC-3. Briefly: Induction of apoptosis in human PC-3 cells assessed as effect on BCL2 gene expression at 0.24 uM measured after 3 hrs by qPCR analysis. It counts as functional, cell-based. In outline: as §1
The test system of assay [9] is PC-3. Briefly: Cytotoxicity against human PC-3 cells assessed as reduction in cell viability at 0.24 uM measured after 24 hrs by SRB assay. It counts as functional, cell-based. In outline: (§5)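 SRB assay: PC3 seeded 1×10^4 per well, after 24 h exposed 24 h at 37 °C, 5% CO2 with or without 1 mM N-acetyl-L-cysteine; vehicle 0.1% DMSO. Fixed with 15% TCA at 4 °C for 1 h, dried, stained 0.4% sulforhodamine B, dye solubilized in 10 mM Tris, absorbance 540 nm; ANOVA/Tukey.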

Assay [10] has as its system PC-3. Description: Cell cycle arrest in human PC-3 cells assessed as down regulation of CCND1 gene expression at 0.24 uM measured after 3 hrs by qPCR analysis. The class given is functional, cell-based. Put shortly: as §1
In assay [11] the test system is PC-3. Briefly: Induction of apoptosis in human PC-3 cells assessed as viable cells at 0.24 uM measured after 6 hrs by Alexa Fluor 488-annexin V/propidium iodide staining based flow cytometry (reference value: 89.37%). The class given is functional. Conditions: read-out: Activity.
Assay [12] concerns PC-3. Description: Cell cycle arrest in human PC-3 cells assessed as accumulation of cells at sub-G1 phase at 0.24 uM measured after 3 hrs by propidium iodide staining based flow cytometry (reference value: 0.75 +/- 0.21%). It counts as functional. In outline: as §3
Assay [13] deals with PC-3. Description: Induction of apoptosis in human PC-3 cells assessed as necrotic cells at 0.05 uM measured after 6 hrs by Alexa Fluor 488-annexin V/propidium iodide staining based flow cytometry (reference value: 1.28%). The class given is functional.
Assay [14] has as its system PC-3. Briefly: Cytotoxicity against human PC-3 cells assessed as cell growth inhibition at 0.05 uM measured after 48 hrs by CCK-8 assay relative to control. The class given is functional. Conditions: read-out: GI. Put shortly:
(§6)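 PC3 at 1×10^4 cells per well attached 24 h, pretreated 1 h with carboxy-PTIO (0, 0.50, 3.13, 6.25, 12.50, 25, 50 μM), then compound added for 48 h; washed three times with PBS, growth read by CCK-8 as percent inhibition versus control cells; two experiments in triplicate.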

For assay [15], the system named is PC-3. Briefly: Effect on NFE2L2 gene expression in human PC-3 cells at 0.05 uM measured after 3 hrs by qPCR analysis. It counts as functional, cell-based. In outline:
as §1

Assay [16] relates to PC-3. Briefly: Cytotoxicity against human PC-3 cells assessed as cell growth inhibition at 0.05 uM measured after 48 hrs in presence of 0.5 to 50 uM NO scavenger carboxy-PTIO by CCK-8 assay. It counts as functional, cell-based. Put shortly: as §6
Assay [17] deals with PC-3. Briefly: Induction of morphological changes in human PC-3 cells assessed as loss of adhesion at 0.05 uM measured after 24 hrs by phase contrast microscopy. The class given is functional, cell-based. In outline:
as §2

In assay [18] the test system is PC-3. Briefly: Induction of apoptosis in human PC-3 cells assessed as effect on BCL2 gene expression at 0.05 uM measured after 3 hrs by qPCR analysis. The class given is functional, cell-based. In outline: as §1
Assay [19] has as its system PC-3. Briefly: Cell cycle arrest in human PC-3 cells assessed as down regulation of cyclin D1 expression at 0.05 uM measured after 3 hrs by Western blot analysis. The class given is functional, cell-based. Put shortly: as §4
The subject of assay [20] is PC-3. Description: Cell cycle arrest in human PC-3 cells assessed as increase in cell accumulation at sub-G1 phase at 0.05 uM measured after 3 hrs in presence of antioxidant N-acetyl-L-cysteine by propidium iodide staining based flow cytometry. The class given is functional. In outline:
as §3

The subject of assay [21] is PC-3. Description: Induction of ROS generation in human PC-3 cells at 0.05 uM measured after 30 mins by CellROX reagent based confocal microscopy. It counts as functional, cell-based. Put shortly:
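Confocal ROS imaging of PC3: cells loaded with 2.5 μM CellROX green plus 0.5 μM MitoTracker Red for 30 min at 37 °C, washed three times in PBS, imaged immediately; DMSO vehicle and H2O2 controls.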

The subject of assay [22] is PC-3. Briefly: Cell cycle arrest in human PC-3 cells assessed as accumulation of cells at sub-G1 phase at 0.05 uM measured after 3 hrs by propidium iodide staining based flow cytometry (reference value: 0.75 +/- 0.21%). The class given is functional. In outline:
as §3

The subject of assay [23] is PC-3. Briefly: Cell cycle arrest in human PC-3 cells assessed as increase in cell accumulation at G2/M phase in presence of antioxidant N-acetyl-L-cysteine at 0.05 uM measured after 3 hrs by propidium iodide staining based flow cytometry. It counts as functional. Put shortly:
as §3

Assay [24] deals with PC-3. Description: Cytotoxicity against human PC-3 cells assessed as reduction in cell viability at 0.05 uM measured after 24 hrs by SRB assay. The class given is functional, cell-based. Put shortly:
as §5

Assay [25] concerns PC-3. Briefly: Cell cycle arrest in human PC-3 cells assessed as increase in cell accumulation at G2/M phase at 0.05 uM measured after 3 hrs by propidium iodide staining based flow cytometry. The class given is functional. Put shortly:
as §3

As for `COc1cc(/C=C/C(=O)N2CCC=CC2=O)cc(OC)c1OCCCOc1no[n+]([O-])c1S(=O)(=O)c1ccccc1`, the result in the assay with PC-3 [1], in the assay on PC-3 [3], in the assay on PC-3 [5], in the assay on PC-3 [9] and in the assay on PC-3 [10] was Active. For the same compound, the result with PC-3 [2], in the assay with PC-3 [7] and in the assay with PC-3 [8] was inactive. The Activity in the assay with PC-3 [4] was 9.17%; in the assay on PC-3 [6] it was “Active; Significant Reduction Observed”; with PC-3 [12], 7.6%. Moreover, in the assay on PC-3 [11], the viability at 0.24 µM was found to be 48.6%.

Regarding `COc1cc(/C=C/C(=O)N2CCC=CC2=O)cc(OC)c1OCCCCCCCCCCCCOc1no[n+]([O-])c1S(=O)(=O)c1ccccc1`, the Activity in the assay on PC-3 [13] is 0.87%; in the assay with PC-3 [17] it was “Active; Partial Loss Of Adhesion Observed”; with PC-3 [22] it was 9.8%. Moreover, the inhibition of growth at 0.05 µM in the assay on PC-3 [14] worked out at 65%. The outcome in the assay with PC-3 [15], in the assay with PC-3 [19], in the assay on PC-3 [21], in the assay with PC-3 [23], in the assay with PC-3 [24] and in the assay with PC-3 [25] was Active. Further, in the assay with PC-3 [16], the “growth inhibition (GI)” value is “inactive”. Besides, the outcome with PC-3 [18] and in the assay on PC-3 [20] was inactive.

Values taken from ChEMBL document CHEMBL6134784, “Furoxan-piplartine hybrids as effective NO donors and ROS inducers in PC3 cancer cells: design, synthesis, and biological evaluation” (RSC Med Chem, 2024).
